Source: paper PMC6613170 (Proceedings of the National Academy of Sciences of the …, 2019)

How the values were obtained:
OX161 cells = test: OX161 cyst assay; assay type: cell-based, human
MDCK cells [1] = test: MDCK cyst assay; assay type: cell-based, canine
MDCK cells [2] = test: cAMP ELISA in forskolin-challenged MDCK cells; assay type: cell-based, canine; conditions: 15 min
Outline: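 MDCK cells in 2D culture (DMEM, 10% FBS) are pretreated for 1 h with test compound (3 µM), with or without roflumilast (100 nM), then challenged with forskolin (3 µM, 15 min). Intracellular and extracellular cAMP are measured with a commercial cAMP ELISA kit. Intracellular data are mean ± SD of n = 7 experiments; extracellular data come from three independent experiments.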

MDCK cells [3] = test: xCELLigence impedance-based proliferation assay; assay type: cell-based, canine; conditions: 2D culture; MR-L2 added 24 h after inception
Outline: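 MDCK cells are plated at 5,000 cells per well in 2D culture and left to adhere for 24 h. Test compound is then added, and cell number is followed by xCELLigence electrical-impedance monitoring.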

S133D-PDE4D5 = S133D-PDE4D5 (Homo sapiens, UniProt Q08499, S197D); test: cAMP phosphodiesterase assay, MK2 phosphomimetic mutant; assay type: biochemical
Outline: (§1)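 PDE4 constructs were expressed from pcDNA3.1 (mutants by site-directed mutagenesis) after lipid transfection into mammalian cells. Lysate was spun at 2,000 × g for 10 min, then 100,000 × g for 30 min, and supernatant protein was measured by BCA. cAMP hydrolysis used 200 ng–1 µg protein per reaction for 10 min, within the linear range.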

[4] = system: primary human ADPKD cells; test: Primary human ADPKD cell viability; assay type: cell-based; conditions: unstimulated and vasopressin-treated cultures
Outline: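 Primary epithelial cells cultured from single kidney cysts of a patient with ADPKD, kept in supplier's proprietary media. For the cyst assay, cells were grown in biogels with RenalCyte media in 96- or 384-well format. Viability was read as luminescence-based detection of ATP as a function of living cells.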

PDE4A4 = PDE4A4 (Homo sapiens, UniProt P27815); test: cAMP phosphodiesterase assay, long isoform PDE4A4; assay type: biochemical; conditions: compared with the other long isoforms
Outline: as §1

human long form PDE4D5 = human long form PDE4D5 (Homo sapiens, UniProt Q08499); test: cAMP phosphodiesterase assay, long isoform PDE4D5; assay type: biochemical
Outline: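 Human PDE4D5 is expressed from pcDNA3.1 in transfected mammalian cells. The 100,000 × g supernatant of KHEM-buffer lysates (200 ng–1 µg protein) is assayed for cAMP hydrolysis for 10 min under linear conditions, with test compound at 3, 10, 30 and 100 µM. Velocity is analysed by Eadie–Hofstee plot to give Vmax and Km for cAMP.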

Ser651Asp-PDE4D5 = Ser651Asp-PDE4D5 (Homo sapiens, UniProt Q08499, S715D); test: cAMP phosphodiesterase assay, Erk phosphomimetic mutant; assay type: biochemical
Outline: as §1

[5] = system: truncated core catalytic domain of PDE4D without UCR1, UCR2, and C-terminal tail; test: cAMP phosphodiesterase assay, truncated catalytic domain construct; assay type: biochemical; conditions: n = 4
Outline: (§2)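 PDE4 constructs, including site-directed mutants, are expressed from pcDNA3.1 in transfected mammalian cells. Cells are lysed mechanically in KHEM buffer (50 mM KCl, 10 mM EGTA, 50 mM Hepes, 1.92 mM MgCl2, pH 7.4). Lysate is cleared at 2,000 × g for 10 min, then 100,000 × g for 30 min. Supernatant (200 ng–1 µg protein per reaction, BCA) is assayed for cAMP hydrolysis for 10 min under linear conditions.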

PDE4C3 = PDE4C3 (Homo sapiens, UniProt Q08493); test: cAMP phosphodiesterase assay, long isoform PDE4C3; assay type: biochemical
Outline: as §2

[6] = system: primary human ADPKD cells; test: Primary human kidney cell cyst assay; assay type: cell-based
Outline: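 Primary epithelial cells from single kidney cysts of an ADPKD patient are grown in biogels with RenalCyte medium. Cysts form spontaneously or with 10 nM vasopressin, across graded test compound concentrations. Cysts are counted by manual imaging or automated whole-well imaging. Values are given as SD of four treatments.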

S126D:S133D-PDE4D5 = S126D:S133D-PDE4D5 (Homo sapiens, UniProt Q08499, S190D/S197D); test: cAMP phosphodiesterase assay, PKA/MK2 double phosphomimetic mutant; assay type: biochemical; conditions: relative to S126D-PDE4D5
Outline: as §2

CFTR = CFTR assay; assay type: cell-based, canine; conditions: 100 nM PGE2
[7] = system: short isoforms of PDE4A, B, and D families; test: cAMP phosphodiesterase assay, short PDE4 isoforms; assay type: biochemical
Outline: as §2

MDCK cells [8] = test: DNA normalized ATP levels in MDCK cystic cultures; assay type: cell-based, canine; conditions: MR-L2 3 µM; ± SD
DD1-R499D-PDE4D5 = DD1-R499D-PDE4D5 (Homo sapiens, UniProt Q08499, N238A/N239A/R237A/R563D); test: cAMP phosphodiesterase assay, dimerization-deficient mutant; assay type: biochemical
Outline: as §1

PDE4B1 = PDE4B1 (Homo sapiens, UniProt Q07343); test: cAMP phosphodiesterase assay, long isoform PDE4B1; assay type: biochemical
Outline: as §2

human long form PDE4D5, sequence (Q08499 1-745 isoform Q08499-6): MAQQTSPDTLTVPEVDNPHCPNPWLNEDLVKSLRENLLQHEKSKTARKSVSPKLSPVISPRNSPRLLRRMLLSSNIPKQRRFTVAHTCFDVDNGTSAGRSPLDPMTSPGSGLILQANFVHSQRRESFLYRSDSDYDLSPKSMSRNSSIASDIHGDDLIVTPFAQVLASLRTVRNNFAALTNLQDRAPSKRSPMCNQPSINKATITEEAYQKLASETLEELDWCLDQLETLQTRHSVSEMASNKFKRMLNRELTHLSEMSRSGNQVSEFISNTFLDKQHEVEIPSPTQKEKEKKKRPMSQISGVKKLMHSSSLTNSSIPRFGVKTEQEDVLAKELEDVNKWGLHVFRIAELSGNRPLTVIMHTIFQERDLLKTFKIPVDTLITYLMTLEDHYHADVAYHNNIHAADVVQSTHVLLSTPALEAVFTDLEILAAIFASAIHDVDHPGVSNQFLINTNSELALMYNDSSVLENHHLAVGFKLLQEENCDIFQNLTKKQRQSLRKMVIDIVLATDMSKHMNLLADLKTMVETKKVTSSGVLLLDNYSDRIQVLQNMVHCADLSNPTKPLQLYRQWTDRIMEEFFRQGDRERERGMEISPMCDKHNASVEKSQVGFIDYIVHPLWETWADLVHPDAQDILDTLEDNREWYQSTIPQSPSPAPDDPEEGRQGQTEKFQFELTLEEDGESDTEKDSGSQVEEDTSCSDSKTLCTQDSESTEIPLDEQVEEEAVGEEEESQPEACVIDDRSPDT
PDE4A4, sequence (P27815 whole entry, canonical isoform): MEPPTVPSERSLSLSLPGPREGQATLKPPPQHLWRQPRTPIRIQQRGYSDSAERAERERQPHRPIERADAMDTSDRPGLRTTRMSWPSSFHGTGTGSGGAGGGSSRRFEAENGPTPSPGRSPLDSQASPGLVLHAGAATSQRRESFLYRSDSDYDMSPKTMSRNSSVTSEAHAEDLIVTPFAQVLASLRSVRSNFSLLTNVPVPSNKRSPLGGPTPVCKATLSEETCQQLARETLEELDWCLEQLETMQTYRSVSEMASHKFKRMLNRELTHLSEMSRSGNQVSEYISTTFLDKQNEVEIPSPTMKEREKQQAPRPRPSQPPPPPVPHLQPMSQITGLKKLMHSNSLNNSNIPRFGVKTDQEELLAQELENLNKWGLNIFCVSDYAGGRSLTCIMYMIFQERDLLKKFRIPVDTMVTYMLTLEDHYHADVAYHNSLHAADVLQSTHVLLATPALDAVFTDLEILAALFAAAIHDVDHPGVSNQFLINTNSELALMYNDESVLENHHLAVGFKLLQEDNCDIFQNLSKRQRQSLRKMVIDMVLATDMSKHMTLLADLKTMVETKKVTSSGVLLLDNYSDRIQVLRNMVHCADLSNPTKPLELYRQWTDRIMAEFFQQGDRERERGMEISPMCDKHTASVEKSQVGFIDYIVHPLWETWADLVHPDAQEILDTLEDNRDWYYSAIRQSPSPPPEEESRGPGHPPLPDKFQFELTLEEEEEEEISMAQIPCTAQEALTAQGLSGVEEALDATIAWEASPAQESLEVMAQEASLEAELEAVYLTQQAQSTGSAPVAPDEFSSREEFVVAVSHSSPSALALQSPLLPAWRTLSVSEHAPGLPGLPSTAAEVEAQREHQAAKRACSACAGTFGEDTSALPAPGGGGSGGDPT
Ser651Asp-PDE4D5, sequence (Q08499 1-745 isoform Q08499-6 S651D): as the sequence (Q08499 1-745 isoform Q08499-6) above, with S651D counted along it
S126D:S133D-PDE4D5, sequence (Q08499 1-745 isoform Q08499-6 S126D/S133D): as the sequence (Q08499 1-745 isoform Q08499-6) above, with S126D, S133D counted along it
PDE4C3, sequence (Q08493 1-680 isoform Q08493-3, species assumed): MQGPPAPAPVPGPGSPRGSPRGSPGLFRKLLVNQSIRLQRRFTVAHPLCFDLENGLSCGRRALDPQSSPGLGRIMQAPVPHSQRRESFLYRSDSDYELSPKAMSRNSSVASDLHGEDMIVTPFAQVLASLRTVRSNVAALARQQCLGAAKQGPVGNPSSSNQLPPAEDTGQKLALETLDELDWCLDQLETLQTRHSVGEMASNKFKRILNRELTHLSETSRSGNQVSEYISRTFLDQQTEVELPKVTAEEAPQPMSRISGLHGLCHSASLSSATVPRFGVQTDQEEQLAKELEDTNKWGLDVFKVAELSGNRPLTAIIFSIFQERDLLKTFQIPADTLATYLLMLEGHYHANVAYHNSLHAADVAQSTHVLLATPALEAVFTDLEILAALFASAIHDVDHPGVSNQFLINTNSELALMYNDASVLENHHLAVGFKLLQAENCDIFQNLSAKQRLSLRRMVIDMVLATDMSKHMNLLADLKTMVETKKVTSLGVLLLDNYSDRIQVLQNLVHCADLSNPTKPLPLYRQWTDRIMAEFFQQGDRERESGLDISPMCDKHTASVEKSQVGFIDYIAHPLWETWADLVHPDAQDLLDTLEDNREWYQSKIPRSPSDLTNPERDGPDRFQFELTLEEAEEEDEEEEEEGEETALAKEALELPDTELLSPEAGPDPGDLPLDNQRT
DD1-R499D-PDE4D5, sequence (Q08499 1-745 isoform Q08499-6 R173A/N174A/N175A/R499D): as the sequence (Q08499 1-745 isoform Q08499-6) above, with R173A, N174A, N175A, R499D counted along it
S133D-PDE4D5, sequence (Q08499 1-745 isoform Q08499-6 S133D): as the sequence (Q08499 1-745 isoform Q08499-6) above, with S133D counted along it
PDE4B1, sequence (Q07343 whole entry, species assumed, canonical isoform): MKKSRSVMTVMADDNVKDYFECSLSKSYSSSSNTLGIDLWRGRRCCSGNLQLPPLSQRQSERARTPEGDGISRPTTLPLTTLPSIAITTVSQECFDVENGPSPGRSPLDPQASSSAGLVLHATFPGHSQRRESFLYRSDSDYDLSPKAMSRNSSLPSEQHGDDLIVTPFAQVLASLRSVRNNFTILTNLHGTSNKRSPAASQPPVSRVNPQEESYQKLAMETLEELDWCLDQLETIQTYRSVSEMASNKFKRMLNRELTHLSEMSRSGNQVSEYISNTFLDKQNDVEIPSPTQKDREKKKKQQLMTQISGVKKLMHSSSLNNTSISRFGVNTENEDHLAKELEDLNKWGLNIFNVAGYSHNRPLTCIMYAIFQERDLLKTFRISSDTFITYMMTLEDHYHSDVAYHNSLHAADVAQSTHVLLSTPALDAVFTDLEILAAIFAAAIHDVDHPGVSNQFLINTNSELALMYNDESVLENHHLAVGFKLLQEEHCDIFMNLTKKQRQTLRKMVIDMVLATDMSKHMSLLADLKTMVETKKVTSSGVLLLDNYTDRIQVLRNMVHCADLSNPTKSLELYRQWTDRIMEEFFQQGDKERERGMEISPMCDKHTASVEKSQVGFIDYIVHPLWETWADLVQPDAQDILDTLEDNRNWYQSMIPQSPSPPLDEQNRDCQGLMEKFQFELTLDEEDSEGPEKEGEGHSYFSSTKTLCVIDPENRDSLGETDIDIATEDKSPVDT

Compound: COc1ccc(C2CNC(=O)C2)cc1OC1CCCC1 (stereo not shown) [rolipram, reference compound]
- cystogenesis of OX161 cells (OX161 cells; challenge with rolipram, 3D culture): enhanced
- effect on agonist-driven (PGE2-induced) cyst formation (MDCK cells [1]; increasing concentrations of rolipram): exacerbates agonist-driven cyst formation in a concentration-dependent manner

Compound: O=C(Nc1c(Cl)cncc1Cl)c1ccc(OC(F)F)c(OCC2CC2)c1 [roflumilast, reference compound]
- effect on suppression of forskolin-stimulated cAMP accumulation by MR-L2 (3 µM) (MDCK cells [2]; roflumilast 100 nM cotreatment, forskolin 3 µM): ablated the suppressive effect of MR-L2
- effect on suppression of cystogenesis by MR-L2 (3 µM) (MDCK cells [1]; roflumilast 100 nM, PGE2 300 nM): interdict the suppression of cystogenesis

Compound: CCc1nc(-c2ccc(Cl)c(F)c2)nn1CC(=O)NCc1cc(Cl)cc(Cl)c1 [MR-L2, 2-(3-(4-chloro-3-fluorophenyl)-5-ethyl-1H-1,2,4-triazol-1-yl)-N-(3,5-dichlorobenzyl)acetamide]
- effect on cell number (cytotoxicity) (MDCK cells [3]): no effect
- activation of S133D-PDE4D5 (S133D-PDE4D5): activated by MR-L2 to a similar extent to wild-type PDE4D5
- cell viability [4]: without adversely affecting cell viability
- activation of PDE4A4 (PDE4A4): slightly enhanced magnitude of activation
- mode of action on cAMP hydrolysis by PDE4D5 (human long form PDE4D5): reversible, noncompetitive activator
- increase in activity over basal levels (human long form PDE4D5; maximally effective concentrations of MR-L2): ~60%
- activation of Ser651Asp-PDE4D5 (Ser651Asp-PDE4D5): comparable increase in activity to that seen when employing wild-type PDE4D5
- intracellular cAMP elevation in response to forskolin (MDCK cells [2]; 1-h pretreatment with MR-L2, forskolin 3 µM): significantly suppressed cAMP elevation
- extracellular level of cAMP (MDCK cells [2]; MR-L2 3 µM, 1 h before forskolin 3 µM): significantly reduced
- activation of truncated core catalytic domain of PDE4D [5]: does not activate
- activation of PDE4C3 (PDE4C3): activates
- number of cysts formed in 3D culture ([6]; unstimulated (spontaneous cyst formation)): clearly suppressed the number of cysts
- number of cysts formed in 3D culture ([6]; vasopressin-treated (10 nM)): clearly suppressed the number of cysts
- PGE2-stimulated cystogenesis of OX161 cells (OX161 cells; concentration-dependent): attenuated
- activation of S126D:S133D-PDE4D5 (S126D:S133D-PDE4D5): partially restore sensitivity
- PGE2-elicited CFTR activity (membrane depolarization) (CFTR; MR-L2 preincubation 40 min): clearly suppressed in a concentration-dependent manner
- activation of short PDE4 isoforms [7]: did not activate
- reduction in the ATP/DNA ratio (MDCK cells [8]): 15.6 ± 30%
- activation of DD1-R499D-PDE4D5 (DD1-R499D-PDE4D5): complete loss of sensitivity to activation
- PGE2-stimulated cyst formation (MDCK cells [1]; MR-L2 3 µM, incremental PGE2 concentrations): suppressed
- forskolin-induced cyst formation (MDCK cells [1]; MR-L2 3 µM, incremental forskolin concentrations): suppressed forskolin-induced cyst formation
- EC50 (MDCK cells [1]; read-out: EC50, suppression of PGE2-induced cyst formation, PGE2 300 nM): 1 µM
- activation of PDE4B1 (PDE4B1): activates

Compound: O=C(O)c1ccc(/C=C2\SC(=S)N(c3cccc(C(F)(F)F)c3)C2=O)cc1 [CFTRINH172, reference compound]
- PGE2-induced membrane depolarization (CFTR; CFTR inhibitor 100 µM): reversed
